The results in this text go back to ChEMBL document CHEMBL3351848, “Novel insights into structure and function of factor XIIIa-inhibitor tridegin” (J Med Chem, 2014).

The term IC50 denotes the concentration that gives 50% inhibition. What is called inhibition is the relative decrease from the control value, in per cent. The Kd is the free concentration of one partner at which half of the binding sites on the other are occupied at equilibrium, for simple one-to-one binding.

For experiment [1], the target named is T1, Coagulation factor XIII B chain (Homo sapiens) (UniProt P05160).
T1 sequence (whole entry): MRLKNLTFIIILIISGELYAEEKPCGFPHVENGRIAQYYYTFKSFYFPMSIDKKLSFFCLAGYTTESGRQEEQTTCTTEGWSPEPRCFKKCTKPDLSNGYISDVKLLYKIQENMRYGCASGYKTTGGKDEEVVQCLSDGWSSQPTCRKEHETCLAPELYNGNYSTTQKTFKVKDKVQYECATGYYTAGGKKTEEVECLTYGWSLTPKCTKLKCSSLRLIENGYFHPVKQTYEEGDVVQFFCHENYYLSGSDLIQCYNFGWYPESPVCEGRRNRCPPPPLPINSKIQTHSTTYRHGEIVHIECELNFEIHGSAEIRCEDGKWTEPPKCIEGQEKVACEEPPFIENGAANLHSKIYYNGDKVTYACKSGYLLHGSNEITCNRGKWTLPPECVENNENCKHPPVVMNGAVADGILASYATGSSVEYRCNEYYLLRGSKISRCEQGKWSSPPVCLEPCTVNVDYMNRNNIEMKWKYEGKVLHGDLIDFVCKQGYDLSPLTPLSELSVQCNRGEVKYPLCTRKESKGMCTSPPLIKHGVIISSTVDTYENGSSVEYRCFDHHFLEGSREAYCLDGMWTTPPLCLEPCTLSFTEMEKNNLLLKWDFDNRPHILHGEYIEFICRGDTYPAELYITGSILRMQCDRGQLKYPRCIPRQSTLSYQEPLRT
Nature of the experiment: Binding affinity to nonactivated recombinant F13B subunit (unknown origin) by microscale thermophoresis method. Put shortly: (§1)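 Carboxyfluorescein-labeled peptide (2 μM solution, before mixing) in 50 mM Tris-HCl pH 7.5, 0.9% w/v NaCl, with Tween-20 to 0.1% final. Mixed with an equal volume of protein (FXIIIa, FXIII-A or FXIII-B) in the same buffer, 15 concentrations spanning 3.1 μM to 0.1 nM. After 20 min incubation, the mixture was loaded into glass capillaries and thermophoresis read three times per capillary.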
A general note: MST reads how a fluorescent partner responds to local heating, with and without ligand.

Experiment [2] concerns the target T2, Coagulation factor XIII A chain (Homo sapiens, UniProt P00488).
T2 sequence (P00488 whole entry): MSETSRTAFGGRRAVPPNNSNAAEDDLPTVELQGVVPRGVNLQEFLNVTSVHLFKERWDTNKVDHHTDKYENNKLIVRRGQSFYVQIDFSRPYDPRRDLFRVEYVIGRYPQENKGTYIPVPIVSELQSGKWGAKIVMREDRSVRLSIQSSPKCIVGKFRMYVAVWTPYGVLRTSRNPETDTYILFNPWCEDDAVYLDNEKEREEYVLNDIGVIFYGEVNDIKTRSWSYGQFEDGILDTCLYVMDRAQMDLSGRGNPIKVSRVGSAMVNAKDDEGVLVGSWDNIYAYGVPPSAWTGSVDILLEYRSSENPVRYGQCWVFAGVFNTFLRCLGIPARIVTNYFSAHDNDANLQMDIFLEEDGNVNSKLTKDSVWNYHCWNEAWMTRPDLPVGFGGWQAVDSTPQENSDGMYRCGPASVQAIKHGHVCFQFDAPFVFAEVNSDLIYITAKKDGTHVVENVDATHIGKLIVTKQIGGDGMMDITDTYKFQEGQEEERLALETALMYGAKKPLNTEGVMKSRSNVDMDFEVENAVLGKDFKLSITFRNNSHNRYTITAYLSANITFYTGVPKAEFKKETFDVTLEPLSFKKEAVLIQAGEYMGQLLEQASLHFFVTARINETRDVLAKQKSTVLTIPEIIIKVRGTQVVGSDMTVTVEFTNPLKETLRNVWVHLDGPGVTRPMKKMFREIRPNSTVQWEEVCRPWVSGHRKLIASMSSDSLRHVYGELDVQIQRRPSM
Nature of the experiment: Inhibition of recombinant F13a (unknown origin) using H-Tyr-Glu(pNA)-Val-Lys-Val-Ile-Gly-NH2 as substrate by chromogenic assay.

For experiment [3], the target named is T3, Coagulation factor XIII A chain (Homo sapiens) (UniProt P00488).
T3 sequence (whole entry): T2 sequence (P00488 whole entry)
Nature of the experiment: Binding affinity to nonactivated recombinant F13A subunit (unknown origin) by microscale thermophoresis method. Put shortly: as §1

For experiment [4], the target named is T4, Protein-glutamine gamma-glutamyltransferase (Homo sapiens) (UniProt P21980).
T4 sequence (whole entry): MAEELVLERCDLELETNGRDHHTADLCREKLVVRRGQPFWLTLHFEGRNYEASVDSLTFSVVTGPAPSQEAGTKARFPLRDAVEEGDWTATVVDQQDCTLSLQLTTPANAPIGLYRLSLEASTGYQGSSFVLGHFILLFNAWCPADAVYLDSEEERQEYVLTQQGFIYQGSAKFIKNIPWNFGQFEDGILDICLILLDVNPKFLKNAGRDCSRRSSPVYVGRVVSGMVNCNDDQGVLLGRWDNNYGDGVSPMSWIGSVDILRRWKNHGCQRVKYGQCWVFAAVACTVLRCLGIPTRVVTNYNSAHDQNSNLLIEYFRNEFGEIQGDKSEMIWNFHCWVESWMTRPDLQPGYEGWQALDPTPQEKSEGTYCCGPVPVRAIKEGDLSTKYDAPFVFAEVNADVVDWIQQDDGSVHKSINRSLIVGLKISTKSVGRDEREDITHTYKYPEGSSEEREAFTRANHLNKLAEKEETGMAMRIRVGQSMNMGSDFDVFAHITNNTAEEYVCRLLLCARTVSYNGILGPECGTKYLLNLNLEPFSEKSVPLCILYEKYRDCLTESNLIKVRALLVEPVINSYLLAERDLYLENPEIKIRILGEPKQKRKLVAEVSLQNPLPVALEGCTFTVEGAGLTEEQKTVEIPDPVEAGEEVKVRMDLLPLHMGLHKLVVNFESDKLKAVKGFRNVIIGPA
Nature of the experiment: Inhibition of human TGase-2 using fluorogenic FRET substrate at 10 uM.

Experiment [5] addresses T2, Coagulation factor XIII A chain. As to the kind of experiment: Binding affinity to recombinant F13A (unknown origin) by microscale thermophoresis method. Put shortly: as §1

Calls of active or inactive are those of the source. The calls are words filed in the database; no cut-off is given here. Residues, ends and D or L forms follow the SMILES beside them. *: point of attachment. X1 = O=C(c1ccccc1-c1c2ccc(=O)cc-2oc2cc(O)ccc12)*

As for `CC[C@H](C)[C@H](NC(=O)[C@H](CC(=O)O)NC(=O)[C@H](CC(=O)O)NC(=O)[C@H](CCSC)NC(=O)[C@@H]1CCCN1C(=O)[C@H](CCCCN)NC(=O)[C@@H](NC(=O)[C@H](CC(C)C)NC(=O)[C@H](CCC(=O)O)NC(=O)[C@H](CO)NC(=O)[C@H](CCCNC(=N)N)NC(=O)[C@@H]1CCCN1C(=O)[C@H](CCCNC(=N)N)NC(=O)[C@H](CS)NC(=O)[C@H](CCC(N)=O)NC(=O)[C@@H]1CCCN1C(=O)[C@@H](NC(=O)[C@H](Cc1ccccc1)NC(=O)[C@H](C)N)[C@@H](C)CC)[C@@H](C)CC)C(=O)N[C@@H](Cc1ccc(O)cc1)C(=O)N[C@@H](CCC(N)=O)C(=O)N[C@@H](CCCNC(=N)N)C(=O)N1CCC[C@H]1C(=O)N[C@H](C(=O)N[C@@H](CCC(=O)O)C(=O)N[C@@H](Cc1ccccc1)C(=O)N1CCC[C@H]1C(=O)N[C@@H](CC(N)=O)C(=O)N[C@@H](CC(C)C)C(=O)N1CCC[C@H]1C(=O)N[C@@H](CC(C)C)C(=O)N[C@@H](CCCCN)C(=O)N1CCC[C@H]1C(=O)N[C@@H](CCCNC(=N)N)C(=O)N[C@@H](CCC(=O)O)C(=O)O)C(C)C` (H-AFIPQCRPRSELIKPMDDIYQRPVEFPNLPLKPRE-OH), the outcome in experiment [1] and in experiment [3] was inactive. The IC50 in experiment [2] was 1.7 µM.
Turning to `CC[C@H](C)[C@H](NC(=O)[C@H](CC(=O)O)NC(=O)[C@H](CC(=O)O)NC(=O)[C@H](CCSC)NC(=O)[C@@H]1CCCN1C(=O)[C@H](CCCCN)NC(=O)[C@@H](NC(=O)[C@H](CC(C)C)NC(=O)[C@H](CCC(=O)O)NC(=O)[C@H](CO)NC(=O)[C@H](CCCNC(=N)N)NC(=O)[C@@H]1CCCN1C(=O)[C@@H](N)CCCNC(=N)N)[C@@H](C)CC)C(=O)N[C@@H](Cc1ccc(O)cc1)C(=O)N[C@@H](CCC(N)=O)C(=O)N[C@@H](CCCNC(=N)N)C(=O)N1CCC[C@H]1C(=O)N[C@H](C(=O)N[C@@H](CCC(=O)O)C(=O)N[C@@H](Cc1ccccc1)C(=O)N1CCC[C@H]1C(=O)N[C@@H](CC(N)=O)C(=O)N[C@@H](CC(C)C)C(=O)N1CCC[C@H]1C(=O)N[C@@H](CC(C)C)C(=O)N[C@@H](CCCCN)C(=O)N1CCC[C@H]1C(=O)N[C@@H](CCCNC(=N)N)C(=O)N[C@@H](CCC(=O)O)C(=O)O)C(C)C` (H-RPRSELIKPMDDIYQRPVEFPNLPLKPRE-OH), the outcome in experiment [1] and in experiment [3] was inactive. Further, the inhibition in experiment [4] is less than 10%. Further, the concentration for half-maximal inhibition (IC50) in experiment [2] was 2.2 µM.
For `CC[C@H](C)[C@H](NC(=O)[C@H](CC(=O)O)NC(=O)[C@H](CC(=O)O)NC(=O)[C@H](CCSC)NC(=O)[C@@H]1CCCN1C(=O)[C@H](CCCCN)NC(=O)[C@@H](NC(=O)[C@H](CC(C)C)NC(=O)[C@H](CCC(=O)O)NC(=O)[C@@H](N)CO)[C@@H](C)CC)C(=O)N[C@@H](Cc1ccc(O)cc1)C(=O)N[C@@H](CCC(N)=O)C(=O)N[C@@H](CCCNC(=N)N)C(=O)N1CCC[C@H]1C(=O)N[C@H](C(=O)N[C@@H](CCC(=O)O)C(=O)N[C@@H](Cc1ccccc1)C(=O)N1CCC[C@H]1C(=O)N[C@@H](CC(N)=O)C(=O)N[C@@H](CC(C)C)C(=O)N1CCC[C@H]1C(=O)N[C@@H](CC(C)C)C(=O)O)C(C)C` (H-SELIKPMDDIYQRPVEFPNLPL-OH), the IC50 in experiment [2] came to 1.9 µM.
For the compound `CC[C@H](C)[C@H](NC(=O)CNC(=O)[C@H](CCC(N)=O)NC(=O)[C@H](Cc1cnc[nH]1)NC(=O)[C@H](Cc1c[nH]c2ccccc12)NC(=O)[C@H](CCC(=O)O)NC(=O)[C@H](CCCCN)NC(=O)[C@H](CS)NC(=O)[C@@H]1CCCN1C(=O)[C@H](CC(C)C)NC(=O)[C@H](CC(C)C)NC(=O)[C@H](CCCCN)NC(=O)c1ccccc1-c1c2ccc(=O)cc-2oc2cc(O)ccc12)C(=O)N1CCC[C@H]1C(=O)N[C@@H](CC(N)=O)C(=O)N1CCC[C@H]1C(=O)N[C@@H](CCCNC(=N)N)C(=O)N[C@@H](CS)C(=O)N[C@@H](Cc1c[nH]c2ccccc12)C(=O)N[C@@H](CS)C(=O)NCC(=O)N[C@@H](C)C(=O)N[C@@H](CC(=O)O)C(=O)N[C@@H](CC(C)C)C(=O)N[C@@H](CCC(=O)O)C(=O)N[C@@H](CS)C(=O)N[C@@H](C)C(=O)N[C@@H](CCC(N)=O)C(=O)N[C@@H](CC(=O)O)C(=O)N[C@@H](CCC(N)=O)C(=O)N[C@@H](Cc1ccc(O)cc1)C(=O)N[C@@H](CS)C(=O)N[C@@H](C)C(=O)N[C@@H](Cc1ccccc1)C(=O)N[C@H](C(=O)N1CCC[C@H]1C(=O)N[C@@H](CCC(N)=O)C(=O)N[C@@H](CS)C(=O)O)[C@@H](C)CC` (X1-KLLPCKEWHQGIPNPRCWCGADLECAQDQYCAFIPQC-OH), the result in experiment [1] and in experiment [3] was inactive. Besides, the equilibrium dissociation constant (Kd) in experiment [5] is less than 0.1 µM.
As for `CC[C@H](C)[C@H](NC(=O)[C@H](CC(=O)O)NC(=O)[C@H](CC(=O)O)NC(=O)[C@H](CCSC)NC(=O)[C@@H]1CCCN1C(=O)[C@H](CCCCN)NC(=O)[C@@H](NC(=O)[C@H](CC(C)C)NC(=O)[C@H](CCC(=O)O)NC(=O)[C@H](CO)NC(=O)[C@H](CCCNC(=N)N)NC(=O)[C@@H]1CCCN1C(=O)[C@H](CCCNC(=N)N)NC(=O)c1ccccc1-c1c2ccc(=O)cc-2oc2cc(O)ccc12)[C@@H](C)CC)C(=O)N[C@@H](Cc1ccc(O)cc1)C(=O)N[C@@H](CCC(N)=O)C(=O)N[C@@H](CCCNC(=N)N)C(=O)N1CCC[C@H]1C(=O)N[C@H](C(=O)N[C@@H](CCC(=O)O)C(=O)N[C@@H](Cc1ccccc1)C(=O)N1CCC[C@H]1C(=O)N[C@@H](CC(N)=O)C(=O)N[C@@H](CC(C)C)C(=O)N1CCC[C@H]1C(=O)N[C@@H](CC(C)C)C(=O)N[C@@H](CCCCN)C(=O)N1CCC[C@H]1C(=O)N[C@@H](CCCNC(=N)N)C(=O)N[C@@H](CCC(=O)O)C(=O)O)C(C)C` (X1-RPRSELIKPMDDIYQRPVEFPNLPLKPRE-OH), the result in experiment [1] and in experiment [3] was inactive. Also, in experiment [5], the Kd stood at 0.8 µM.
